Assay results taken from ChEMBL document CHEMBL1157476, “A novel class of cycloalkano[b]pyridines as potent and orally active opioid receptor-like 1 antagonists with minimal binding affinity to the hERG K+ channel” (J Med Chem, 2008).
The source made the active and inactive calls. The rule behind the calls is not given here.

How the values were obtained:
[1] = physchem; conditions: buffer, pH 7.4
[2] = molecular target: T1, Nociceptin receptor (Homo sapiens, UniProt P41146); experiment: Displacement of [125I][Tyr14]nociceptin from human ORL1 expressed in CHO cells; format: cell-based
[3] = molecular target: Voltage-gated inwardly rectifying potassium channel KCNH2 (Homo sapiens, UniProt Q12809)
[4] = test system: Plasma; conditions: dog, in vivo, iv, 1 mg/kg, 20 min
[5] = test system: Canis familiaris; experiment: Cardiovascular activity in anesthetized dog assessed as corrected QT interval at 7 mg/kg, iv dosed for 10 mins measured after 20 mins relative to baseline; format: functional, Canis lupus familiaris
Outline: (§1)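 Isoflurane-anesthetized dogs (n = 1 or 3) given cumulative iv doses as saline solutions, each infused over 10 min; 2 and 7 mg/kg doses given 20 min after the prior administration. QTc measured at 0, 10 and 20 min after dosing, expressed as percent change from baseline for each dog. Peak plasma levels taken after each dose.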

[6] = physchem
[7] = in vivo; conditions: dog, plasma, iv, 1 mg/kg
[8] = test system: Canis familiaris; experiment: Cardiovascular activity in anesthetized dog assessed as corrected QT interval at 2 mg/kg, iv dosed for 10 mins measured after 20 mins relative to baseline; format: functional, Canis lupus familiaris
Outline: as §1

[9] = AUC (0 to infinity) in Sprague-Dawley rat at 3 mg/kg, iv; format: ADME, organism-based; design: time infinity, dose 3 mg/kg, route intravenous; conditions: plasma
Outline: (§2)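 Fasted Sprague-Dawley rats (n = 3) received a single intravenous dose. Plasma exposure was expressed as AUC from zero to infinity, in µM·h. The same study also yielded clearance, half-life and steady-state volume of distribution, with oral dosing run in parallel.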

[10] = Half life in Sprague-Dawley rat at 3 mg/kg, iv; format: ADME, organism-based; design: dose 3 mg/kg, route intravenous; conditions: in vivo
Outline: (§3)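 Fasted Sprague-Dawley rats (n = 3) given an intravenous solution in water at 3 or 0.65 mg/kg; plasma pharmacokinetic parameters from the IV arm.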

[11] = Bioavailability in Sprague-Dawley rat at 10 mg/kg, iv; format: ADME, organism-based; conditions: in vivo, po, in the assay text read “po” for “iv”
Outline: (§4)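 Fasted Sprague-Dawley rats (n = 3) dosed orally as a solution in water (10 or 3 mg/kg), with matching intravenous arms at 3 or 0.65 mg/kg; F from oral versus IV exposure.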

[12] = Metabolic stability in rat hepatocyte after 30 mins; format: ADME, cell-based; conditions: rat hepatocytes, read-out: Stability
Outline: (§5)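 Compound incubated 30 min with rat hepatocytes or cryopreserved human hepatocytes; percent parent remaining reported; rat as mean of duplicates, human as mean of three experiments.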

[13] = Volume of distribution at steady state in Sprague-Dawley rat at 3 mg/kg, iv; format: ADME, organism-based; design: dose 3 mg/kg, route intravenous; conditions: in vivo, read-out: Vdss
Outline: as §3

[14] = test system: Canis familiaris; experiment: Cardiovascular activity in anesthetized dog assessed as corrected QT interval at 1 mg/kg, iv dosed for 10 mins measured after 20 mins relative to baseline; format: functional, Canis lupus familiaris
Outline: as §1

[15] = in vivo; conditions: dog, plasma, iv, 7 mg/kg
[16] = Plasma clearance in Sprague-Dawley rat at 3 mg/kg, iv; format: ADME, organism-based; design: dose 3 mg/kg, route intravenous
Outline: as §3

[17] = Metabolic stability in cryopreserved human hepatocyte after 30 mins; format: ADME, cell-based; conditions: cryopreserved human hepatocytes, read-out: Stability
Outline: as §5

[18] = in vivo; conditions: dog, plasma, iv, 2 mg/kg
[19] = molecular target: T1, Nociceptin receptor; experiment: Antagonist activity at human ORL1 expressed in CHO cells assessed as effect on nociceptin-induced GTPgammaS binding; format: functional, cell-based
[20] = test system: Mus musculus; experiment: Inhibition of ORL1 agonist-induced hypolocomotion in mouse at 3 mg/kg, sc; format: functional, organism-based; design: dose 3 mg/kg
[21] = Plasma concentration in rat at 10 mg/kg, po after 1 hrs; format: ADME, organism-based; design: dose 10 mg/kg, route oral
Outline: (§6)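 Oral dose 10 mg/kg; plasma and brain collected 1 h after administration and drug concentrations measured, n = 3 per group.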

[22] = Half life in Sprague-Dawley rat at 0.65 mg/kg, iv; format: ADME, organism-based; design: dose 0.65 mg/kg, route intravenous; conditions: in vivo
Outline: as §3

[23] = Half life in Beagle dog at 1 mg/kg, iv; format: ADME, organism-based, Canis lupus familiaris; design: dose 1 mg/kg, route intravenous; conditions: in vivo
Outline: (§7)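 Fasted Beagle dogs (n = 3) given 1 mg/kg intravenously; plasma pharmacokinetic parameters derived from the IV arm.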

[24] = Plasma clearance in Beagle dog at 1 mg/kg, iv; format: ADME, organism-based, Canis lupus familiaris; design: dose 1 mg/kg, route intravenous
Outline: as §7

[25] = Plasma clearance in Sprague-Dawley rat at 0.65 mg/kg, iv; format: ADME, organism-based; design: dose 0.65 mg/kg, route intravenous
Outline: as §3

[26] = Volume of distribution at steady state in Sprague-Dawley rat at 0.65 mg/kg, iv; format: ADME, organism-based; design: dose 0.65 mg/kg, route intravenous; conditions: in vivo, read-out: Vdss
Outline: as §3

[27] = molecular target: Kappa-type opioid receptor (Homo sapiens, UniProt P41145); experiment: Displacement of [3H]U69593 from human cloned kappa opioid receptor expressed in CHO cells; format: cell-based
Outline: (§8)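 Radioligand displacement from CHO cells stably expressing cloned human receptors: [3H]diprenorphin for mu, [3H]U-69593 for kappa, [3H][D-Ala2,D-Leu5]enkephalin for delta; IC50; three independent determinations, each in duplicate.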

[28] = molecular target: Mu-type opioid receptor (Homo sapiens, UniProt P35372); experiment: Displacement of [3H]diprenorphin from human cloned mu opioid receptor expressed in CHO cells; format: cell-based
Outline: as §8

[29] = molecular target: Delta-type opioid receptor (Homo sapiens, UniProt P41143); experiment: Displacement of [3H][D-Ala2,D-Leu5]enkephalin from human cloned delta opioid receptor expressed in CHO cells; format: cell-based
Outline: as §8

[30] = test system: Brain; experiment: Drug level in rat brain at 10 mg/kg, po after 1 hrs; format: ADME, organism-based; design: dose 10 mg/kg, route oral; conditions: in vivo
Outline: as §6

[31] = Bioavailability in Sprague-Dawley rat at 3 mg/kg, iv; format: ADME, organism-based; conditions: in vivo, po, in the assay text read “po” for “iv”
Outline: as §4

[32] = Bioavailability in Beagle dog at 3 mg/kg, po; conditions: in vivo
[33] = AUC (0 to infinity) in Beagle dog at 1 mg/kg, iv; format: ADME, organism-based, Canis lupus familiaris; design: time infinity, dose 1 mg/kg, route intravenous; conditions: plasma
Outline: as §7

[34] = test system: Rattus norvegicus; experiment: AUC (0 to infinity) in Sprague-Dawley rat at 0.65 mg/kg, iv; format: ADME, organism-based, Plasma; design: time infinity, dose 0.65 mg/kg, route intravenous; conditions: in vivo
Outline: as §2

[35] = test system: Mus musculus; experiment: Reversal of ORL agonist-induced locomotor activity in CD1 mouse at 10 mg/kg, po after 60 mins; format: functional
Outline: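 Mice (n = 6) dosed orally at 10 mg/kg, then given an ORL1 agonist. Locomotor activity counted over 60 min against vehicle control and agonist-only groups. Result expressed as % reversal of the agonist-induced reduction in locomotion.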

[36] = Volume of distribution at steady state in Beagle dog at 1 mg/kg, iv; format: ADME, organism-based, Canis lupus familiaris; design: dose 1 mg/kg, route intravenous; conditions: in vivo, read-out: Vdss
Outline: as §7

Chain of Voltage-gated inwardly rectifying potassium channel KCNH2 (Q12809 whole entry): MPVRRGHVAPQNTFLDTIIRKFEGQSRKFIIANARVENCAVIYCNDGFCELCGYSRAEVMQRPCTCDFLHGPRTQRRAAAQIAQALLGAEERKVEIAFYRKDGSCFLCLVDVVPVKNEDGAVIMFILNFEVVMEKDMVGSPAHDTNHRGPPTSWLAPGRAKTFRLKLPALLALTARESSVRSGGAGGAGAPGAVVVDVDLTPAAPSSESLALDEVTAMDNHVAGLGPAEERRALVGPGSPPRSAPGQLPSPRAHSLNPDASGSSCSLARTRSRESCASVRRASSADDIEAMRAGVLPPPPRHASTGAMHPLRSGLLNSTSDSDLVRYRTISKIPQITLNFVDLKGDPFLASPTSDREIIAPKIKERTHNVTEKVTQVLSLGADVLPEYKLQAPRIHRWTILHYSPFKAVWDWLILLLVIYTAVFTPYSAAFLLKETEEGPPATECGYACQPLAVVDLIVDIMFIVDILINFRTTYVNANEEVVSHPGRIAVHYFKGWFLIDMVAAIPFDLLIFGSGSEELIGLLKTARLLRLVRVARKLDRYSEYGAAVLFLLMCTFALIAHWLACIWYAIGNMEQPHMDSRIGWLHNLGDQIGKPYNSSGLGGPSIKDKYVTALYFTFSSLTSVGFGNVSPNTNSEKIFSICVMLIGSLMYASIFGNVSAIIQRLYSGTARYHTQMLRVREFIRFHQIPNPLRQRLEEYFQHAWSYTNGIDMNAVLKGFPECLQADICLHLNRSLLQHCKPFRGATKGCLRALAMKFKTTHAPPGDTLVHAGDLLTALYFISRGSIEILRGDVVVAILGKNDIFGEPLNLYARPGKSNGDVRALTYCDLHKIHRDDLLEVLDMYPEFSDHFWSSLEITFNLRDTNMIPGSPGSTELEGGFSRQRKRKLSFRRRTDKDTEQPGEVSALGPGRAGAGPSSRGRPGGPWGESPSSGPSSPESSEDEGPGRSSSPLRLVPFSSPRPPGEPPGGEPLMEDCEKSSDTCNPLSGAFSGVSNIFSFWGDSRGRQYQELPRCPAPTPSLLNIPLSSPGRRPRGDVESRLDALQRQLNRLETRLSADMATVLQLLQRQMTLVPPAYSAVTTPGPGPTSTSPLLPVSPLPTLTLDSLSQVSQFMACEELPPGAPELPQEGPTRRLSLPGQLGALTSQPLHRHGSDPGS
T1 sequence (P41146 whole entry): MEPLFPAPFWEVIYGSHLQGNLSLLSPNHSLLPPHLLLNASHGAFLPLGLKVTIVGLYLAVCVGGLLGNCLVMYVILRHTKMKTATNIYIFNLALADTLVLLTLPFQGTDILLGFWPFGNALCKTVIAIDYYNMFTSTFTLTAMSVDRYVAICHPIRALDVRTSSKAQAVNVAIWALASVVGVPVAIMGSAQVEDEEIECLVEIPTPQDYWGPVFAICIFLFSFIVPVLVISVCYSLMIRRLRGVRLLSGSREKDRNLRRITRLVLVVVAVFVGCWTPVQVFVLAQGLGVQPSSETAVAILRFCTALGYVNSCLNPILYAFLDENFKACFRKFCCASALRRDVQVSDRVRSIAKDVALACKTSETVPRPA
Chain of Delta-type opioid receptor (P41143 whole entry): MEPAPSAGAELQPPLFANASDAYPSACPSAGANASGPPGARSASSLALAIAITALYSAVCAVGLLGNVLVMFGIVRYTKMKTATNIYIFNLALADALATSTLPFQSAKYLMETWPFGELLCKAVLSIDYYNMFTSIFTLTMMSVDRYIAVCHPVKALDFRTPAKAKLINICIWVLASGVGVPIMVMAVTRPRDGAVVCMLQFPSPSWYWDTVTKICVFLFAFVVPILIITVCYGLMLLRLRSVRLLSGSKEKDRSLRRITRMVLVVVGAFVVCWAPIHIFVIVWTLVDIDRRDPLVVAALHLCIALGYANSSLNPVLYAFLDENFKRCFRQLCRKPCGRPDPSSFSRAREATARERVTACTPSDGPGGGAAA
Chain of Mu-type opioid receptor (P35372 whole entry): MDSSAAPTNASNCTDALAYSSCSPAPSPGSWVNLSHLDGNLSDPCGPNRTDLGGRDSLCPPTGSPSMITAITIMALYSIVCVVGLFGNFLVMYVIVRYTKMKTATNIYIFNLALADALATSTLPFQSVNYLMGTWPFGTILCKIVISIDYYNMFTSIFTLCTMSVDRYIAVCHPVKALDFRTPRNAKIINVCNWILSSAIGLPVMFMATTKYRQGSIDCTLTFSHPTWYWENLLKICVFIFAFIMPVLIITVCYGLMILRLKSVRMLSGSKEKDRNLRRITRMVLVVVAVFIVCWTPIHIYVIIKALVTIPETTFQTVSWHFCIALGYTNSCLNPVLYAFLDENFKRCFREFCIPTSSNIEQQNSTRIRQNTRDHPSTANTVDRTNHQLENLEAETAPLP
Chain of Kappa-type opioid receptor (P41145 whole entry): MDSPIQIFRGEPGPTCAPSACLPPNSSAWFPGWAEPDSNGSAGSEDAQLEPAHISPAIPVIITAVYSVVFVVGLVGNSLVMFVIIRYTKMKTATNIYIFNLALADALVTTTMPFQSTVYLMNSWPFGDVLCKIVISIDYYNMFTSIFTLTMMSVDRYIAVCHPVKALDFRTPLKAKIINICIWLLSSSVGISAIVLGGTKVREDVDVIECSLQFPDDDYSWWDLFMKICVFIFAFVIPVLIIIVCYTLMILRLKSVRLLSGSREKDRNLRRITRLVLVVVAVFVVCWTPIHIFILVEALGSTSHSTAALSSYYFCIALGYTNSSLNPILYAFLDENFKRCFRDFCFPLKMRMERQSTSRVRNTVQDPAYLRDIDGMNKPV

Cc1cc(F)ccc1[C@H]1CCN(C[C@@H]2Cc3cccnc3[C@@H](O)C2)C[C@@H]1O
logD [1]: 1.9
Ki [2]: 21 nM

Cc1ccccc1C1CCN(C[C@@H]2CCc3cccnc3C(C)(O)C2)CC1 (stereo in doubt; form 2)
logD [1]: 2.9
Ki [2]: 17 nM

Cc1ccccc1C1CCN(C[C@@H]2CCc3cccnc3C3(C2)OCCO3)CC1
logD [1]: 3.1
Ki [2]: 25 nM

Cc1ccccc1[C@H]1CCN(C[C@@H]2Cc3cccnc3[C@@H](O)C2)C[C@@H]1O
IC50 [3]: > 50000 nM
Ki [2]: 51 nM

Cc1ccccc1[C@@H]1CCN(C[C@@H]2CCc3cccnc3[C@@H](O)C2)C[C@H]1O
PPB [4]: 62%
Activity [5]: 2%
pKa [6]: 7.8
concentration at 20 min [7]: 2.26 µM
Activity [8]: 0.2%
logD [1]: 2.2
AUC(0-inf) [9]: 1.6 µM·h
half-life [10]: 0.9 h
bioavailability [11]: 11%
remaining at 0.5 h [12]: 6%
Vd [13]: 6.3 L/kg
Activity [14]: 0.2%
concentration at 20 min [15]: 17.9 µM
clearance [16]: 91 mL/min/kg
remaining at 0.5 h [17]: 62%
concentration at 20 min [18]: 4.9 µM

O[C@H]1C[C@H](CN2CCC(c3ccccc3)CC2)CCc2cccnc21
IC50 [3]: 11000 nM
Ki [2]: 30 nM

O[C@H]1C[C@H](CN2CCC(c3ccccc3Cl)CC2)CCc2cccnc21
IC50 [3]: 1500 nM
IC50 [19]: 27 nM
Ki [2]: 1.1 nM

Cc1ccccc1C1CCN(C[C@@H]2CCc3cccnc3C(C)(O)C2)CC1 (stereo in doubt; form 1)
Ki [2]: 24 nM

Cc1ccccc1[C@@H]1CCN(C[C@@H]2CCc3cccnc3[C@@H](O)C2)C[C@H]1CO
Activity [5]: 11.3%
Activity [8]: 0.1%
Activity [14]: -0.1%

Cc1ccccc1C1CCN(C[C@@H]2Cc3cccnc3[C@@H](O)C2)CC1
IC50 [3]: > 50000 nM
logD [1]: 2
Ki [2]: 11 nM

Cc1ccccc1C1CCN(C[C@@H]2CCc3c(C)cccc3[C@@H](O)C2)CC1 (relative stereo)
Activity [20]: inactive

O[C@H]1C[C@H](CN2CCC(c3c(Cl)cccc3Cl)CC2)CCc2cccnc21
IC50 [3]: 940 nM
IC50 [19]: 1.6 nM
logD [1]: > 4
Ki [2]: 0.47 nM

Cc1ccccc1[C@@H]1CCN(C[C@@H]2CCc3cccnc3[C@@H](O)C2)C[C@H]1C
IC50 [19]: 5.7 nM
logD [1]: 3
Ki [2]: 3.5 nM

O[C@H]1C[C@H](CN2CC[C@H](c3ccc(F)cc3Cl)[C@@H](O)C2)Cc2cccnc21
concentration at 1 h [21]: 0.03 µM
half-life [22]: 1.2 h
PPB [4]: 57%
Activity [5]: 2%
half-life [23]: 13.5 h
clearance [24]: 19 mL/min/kg
clearance [25]: 47 mL/min/kg
Vd [26]: 3.9 L/kg
IC50 [27]: > 10000 nM
pKa [6]: 7.4
IC50 [28]: > 10000 nM
concentration at 20 min [7]: 3.48 µM
Activity [8]: 0.9%
logD [1]: 2.3
IC50 [29]: > 10000 nM
Drug uptake [30]: 0.172 nmol/g
remaining at 0.5 h [12]: 30%
Activity [14]: 1.1%
bioavailability [31]: 13%
bioavailability [32]: 39%
concentration at 20 min [15]: 29.8 µM
remaining at 0.5 h [17]: 93%
concentration at 20 min [18]: 8.3 µM
AUC(0-inf) [33]: 2 µM·h
AUC [34]: 0.59 µM·h
Activity [35]: 89%
Vd [36]: 10.6 L/kg

O[C@H]1C[C@H](CN2CC[C@H](c3ccc(F)cc3Cl)[C@@H](O)C2)CCc2cccnc21
IC50 [19]: 5 nM
Ki [2]: 4.4 nM

Cc1ccccc1C1CCN(C[C@@H]2CCc3cccnc3C(=O)C2)CC1
logD [1]: 1.3
Ki [2]: 49 nM
